# Assay outcomes: PubChem BioAssay, several laboratories
# CYP2C19 act – increases human CYP2C19 enzyme activity. 96,000 tested, under 10 active. activation factor at 5 µM. AID 1025. P33261. recombinant CYP2C19, luciferin-H EGE luminescence; hits give high values; 0 = fully inhibited enzyme, 1 = untreated enzyme;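 active = activation factor of at least 2 at 5 µM in the primary screen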;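 note: 0 = wells with 2.5 mM tranylcypromine and 1 = vehicle-only wells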
# Target sequence (P33261 whole entry, looked up): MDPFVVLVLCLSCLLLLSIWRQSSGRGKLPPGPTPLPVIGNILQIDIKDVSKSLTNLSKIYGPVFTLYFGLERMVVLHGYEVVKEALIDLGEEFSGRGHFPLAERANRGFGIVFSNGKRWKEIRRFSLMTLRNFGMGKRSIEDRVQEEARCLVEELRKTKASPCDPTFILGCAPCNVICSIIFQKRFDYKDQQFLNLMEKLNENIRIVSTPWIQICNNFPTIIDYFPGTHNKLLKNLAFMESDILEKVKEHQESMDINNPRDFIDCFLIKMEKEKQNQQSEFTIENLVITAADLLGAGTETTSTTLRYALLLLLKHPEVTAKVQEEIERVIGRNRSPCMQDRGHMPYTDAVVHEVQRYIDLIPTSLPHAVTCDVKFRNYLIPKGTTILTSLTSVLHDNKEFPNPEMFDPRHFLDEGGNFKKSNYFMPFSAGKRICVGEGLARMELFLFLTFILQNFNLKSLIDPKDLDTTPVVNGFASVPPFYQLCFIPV
# Ecoli tolC – growth inhibitors of E. coli BW25113 tolC mutant; OD615; growth inhibition, % at 10 µM (by protocol); 65,000 compounds, 2.2% hits; AID 573;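 active = growth inhibition at or above a cutoff equal to the mean over every tested compound plus 3 SD, cut at about 60% in these data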;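 note: growth measured after 20 h incubation at 37 °C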
#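 Test system: E. coli BW25113 ΔtolC::kan bacteria | Medium: Kanamycin-containing LB broth (50 µg/mL) | Dosing: One dose of 10 µM final | Times: 20 h incubation with compound, 37 °C | Detection: Optical density read at 615 nm | Read-out basis: Percent growth inhibition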
# CYP2C19 inhib – inhibitors of human CYP2C19; P33261; CYP2C19 Supersomes, luciferin-H EGE luminescence, 30 min; inhibition, % at 5 µM; 96,000 compounds, 21% hits; AID 778;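 active = CYP2C19 inhibition above a set limit at 5 µM in the primary screen, cut at about 50% in these data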;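 note: plate controls were negative control wells for no effect and 2.5 mM tranylcypromine positive control for full effect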
# Ecoli WT expand – blocks growth of wild type E. coli BW25113; OD600 absorbance; growth inhibition, % at 100 µM; 98,000 compounds, 0.15% hits;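 active = growth inhibition above about 50% at one test dose, limit read from the data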;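 note: growth measured after 20 h incubation at 37 °C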
# CYP2C9 inhib – inhibitors of human CYP2C9; 96,000 compounds, 20% hits; AID 777; CYP2C9 Supersomes, luciferin-H conversion, luminescence; P11712; inhibition, % at 5 µM;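 active = blocking of liver enzyme CYP2C9 beyond about 50% at 5 µM, limit read from the data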
# CYP2C9 act – increases human cytochrome P450 2C9 activity; 96,000 compounds, 1.4% hits; AID 1024; activation factor at 5 µM; P11712; recombinant CYP2C9, luciferin-H conversion, luminescence; hits give high values; factor 1 = untreated enzyme, 0 = blocked;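 active = activation factor of 2 or more for CYP2C9 at a 5 µM dose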;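 note: 0 = sulfaphenazole-blocked wells and 1 = vehicle-only wells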
# The depositor's hits bear a star; nt = no result given. A selection: hits, their analogues and other compounds. The true share with any hit is near 29%.
SMILES,CYP2C19 act,Ecoli tolC,CYP2C19 inhib,Ecoli WT expand,CYP2C9 inhib,CYP2C9 act
Cc1ccc(C(=O)CCNc2ccccc2)o1,0.7,-4,35,7,-1,1
CCN(CC)c1nc(-c2cccc(OC)c2O)nc2ccccc12,1,-1,4,-3,-9,1.1
COc1ccc(-n2c(COc3cccc(C)c3)nnc2SCC(=O)NCc2ccco2)cc1,0.7,20,28,-19,21,0.8
Cc1cc(C)n(-c2nnc(C)n2NS(=O)(=O)c2ccc(F)cc2)n1,0.9,-9,7,1,14,0.9
CC1(C)Cc2c(c(-c3ccco3)[nH]c(=O)c2C#N)CS1,1.1,10,-11,3,-17,1.2
Cc1ccc2oc3c(c(=O)c2c1)C(c1cccc(O)c1)N(c1ccccn1)C3=O (stereo not drawn),0.8,10,20,-4,-11,1.1
Cc1nc2ccccc2n1-c1ccccc1,0.3,5,67*,9,40,0.6
COc1ccc(OC)c(C(O)c2coc3ccc(O)c(CN(C)C)c23)c1 (stereo not drawn),0.7,nt,35,7,20,0.8
COc1ccc(N(C)C(=O)c2cnc(N3CCN(c4ncccn4)CC3)c3ccccc23)cc1,0.2,nt,79*,7,69*,0.3
CCCCN(C)C1=Nc2cccc3cccc1c23,0.9,nt,10,-1,-6,1.1
O=[N+]([O-])c1cccc(C(=Nc2cccc(Cl)c2)NO)c1,0.1,nt,91*,10,87*,0.1
Cc1ccc(CC(NC(=O)c2ccccc2)C(=O)NCC(=O)O)cc1 (stereo not drawn),1,nt,-5,-4,-23,1.2
CCOC(=O)C1=C(C)NC(SCc2cc(=O)[nH][nH]2)=C(C#N)C1c1cccs1 (stereo not drawn),0.1,13,90*,-7,79*,0.2
COc1ccc(NS(=O)(=O)c2ccc(SC)cc2)cc1,0,25,100*,16,96*,0
COc1cccc(/C=N/NC(=O)c2ccc(OCc3cccc(Br)c3)cc2)c1,0.5,nt,50,-34,84*,0.2
O=S(=O)(N/N=C\c1ccc2c(c1)OCO2)c1ccc(Cl)cc1,0.6,nt,36,7,86*,0.1
O=C(Nc1nc2ccccc2n1Cc1ccc(Cl)cc1)c1ccco1,0.9,-7,5,-20,11,0.9
CCC(=O)Nc1cc2c(C)cc(=O)oc2cc1C,0.9,nt,14,-1,7,0.9
On1onc2c3cc(-c4ccccc4)nc3ccc21,0.8,98*,25,42,65*,0.3
Cn1c(=O)n(C)c2cc(NS(=O)(=O)c3ccc4c(c3)CCCC4)ccc21,0,3,95*,-5,21,0.8
CCOC(=O)CNC(=O)C(CC(C)C)NC(=O)C1CCCCC1 (stereo not drawn),1,nt,2,1,-12,1.1
Cc1cccc(N2CC(C(=O)OCC(=O)c3ccc(OC(=O)c4cccs4)cc3)CC2=O)c1C (stereo not drawn),0.3,nt,71*,-17,76*,0.2
COC(=O)c1ccc(Cn2nnc3ccccc3c2=O)o1,0.8,-8,17,-1,15,0.9
CCNc1nc(SC)nc(N(C#N)CC(=O)OC)n1,1,nt,3,5,-26,1.3
CS(=O)(=O)N1CCC(C(=O)c2cccc(Cl)c2)CC1,0.2,-9,79*,1,33,0.7
SMILES,CYP2C19 act,Ecoli tolC,CYP2C19 inhib,Ecoli WT expand,CYP2C9 inhib,CYP2C9 act
CCOc1ccccc1N(CC(=O)N1CCOCC1)S(=O)(=O)c1ccccc1,0.7,-20,29,2,76*,0.2
Cc1ccc2c(c1)nnn2C1CCN(CC(=O)Nc2ccccc2N2CCOCC2)CC1,0.3,14,71*,-9,75*,0.3
Cc1ccc(OCCn2c(NC(=O)c3ccco3)nc3ccccc32)cc1,0.9,-5,9,-9,-23,1.2
COC(=O)C(C)Sc1nnc(Cc2cc(=O)[nH]c(=O)[nH]2)n1-c1ccc(OC)cc1 (stereo not drawn),1,-2,1,-2,9,0.9
O=C(Nc1nnc(CCN2CCOCC2)s1)C1CCCCC1,1,-32,-1,-3,0,1
Cn1c(N2CCCC2)nc2c1c(=O)n(Cc1ccc(Cl)cc1)c(=O)n2C,0.9,19,13,-8,21,0.8
Cc1cccc(NC(=S)N2CCC(C(=O)c3ccc(F)cc3)CC2)c1C,0.6,nt,35,-1,-4,1
COc1ccc(C(C)C)cc1S(=O)(=O)N1CCN(C)CC1,0.6,-22,37,3,-16,1.2
CCN(CC)c1ccc(Nc2nc(N3CCOCC3)c3ccccc3n2)cc1,0.5,nt,54*,7,55*,0.4
COc1cc(C(=O)N2CCN(C(=O)Cc3ccccc3)CC2)cc(OC)c1OC,1.2,-3,-18,-3,-15,1.1
CCCCn1c(NC(=O)c2ccccc2)c(C#N)c2nc3ccccc3nc21,1,67*,-1,2,81*,0.2
COC(=O)c1ccc(Cn2nc(C)cc2C)cc1,0.1,nt,93*,-2,-4,1
CC(=O)c1cccc(NC(=S)NC(=O)C(C)C)c1,0.6,nt,40,0,52*,0.5
CC(C)(C)c1ccc(C(=O)NNC(=O)c2cccc(Br)c2)cc1,1.1,nt,-11,1,-31,1.3
CCOc1cc(C(c2c(C)[nH][nH]c2=O)c2c(C)[nH][nH]c2=O)ccc1OCc1ccc([N+](=O)[O-])cc1,0.4,nt,60*,-10,34,0.7
COc1cc(CN2CCN(c3cccc(C)c3C)CC2)cc(Br)c1O,0.7,26,32,2,23,0.8
CCOC(=O)CSc1nc2cc(C(=O)NCC3CCCO3)ccc2c(=O)n1Cc1ccco1 (stereo not drawn),0.7,3,26,-6,72*,0.3
O=C(Nc1ccc(Cl)cc1)NC1CCCCC1Cc1ccco1 (stereo not drawn),0.9,nt,10,9,59*,0.4
COc1cccc(C(O)CC(N)=O)c1 (stereo not drawn),1.1,-20,-8,-5,-5,1
Cc1cccc(OC(=O)c2ccc3nccnc3c2)c1,0.9,nt,7,6,54*,0.5
COc1cc(-c2nc3cnccc3n2C)cc(OC)c1OC,1.1,-12,-6,5,2,1
COc1ccc(/C=C(/NC(=O)c2ccccc2)C(=O)N/N=C/c2cccs2)cc1OC,0.7,nt,29,-6,3,1
Cn1c(=O)c2c(nc(CN3CCOCC3)n2CCCO)n(C)c1=O,1.1,9,-6,3,4,1
Cc1ccc(-c2noc(CN(C(=O)C(c3ccccc3)c3ccccc3)C(C)C)n2)cc1,0.8,nt,22,-19,66*,0.3
Cc1cc(C)c(C(=O)c2ccc(C(=O)N(C(C)C)C(C)C)cc2)c(C)c1,0.1,nt,86*,-5,82*,0.2
COc1ccc(C(=O)CSc2nnc(Cn3cnc4ccccc43)o2)cc1,0.7,9,30,-1,-10,1.1
CCOc1ccc2[nH]c(=O)c(CN(Cc3cccs3)Cc3nnnn3C(C)(C)CC)cc2c1,0.6,30,40,-6,37,0.6
